Assay results taken from ChEMBL document CHEMBL1157079, “Labdane diterpenes from the aerial parts of Curcuma comosa enhance fetal hemoglobin production in an erythroid cell line” (J Nat Prod, 2010).
The source made the active and inactive calls. The rule behind the calls is not given here.

Legend:
[1] = Cytotoxicity against human K562 cells assessed as cell viability at 5 uM; assay type: cell-based; conditions: read-out: Activity
Method in brief: (§1)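 Stable reporter line K562::∆Gγ-Aγ EGFP, carrying the EGFP gene under a γ-globin promoter within the intact human β-globin locus. Compounds tested at 5-100 µM. Read-out is EGFP expression as fold change relative to untreated, with % cell viability measured alongside. Hemin 50 µM and cisplatin 10 µM serve as reference inducers, with a DMSO vehicle control. Values are mean ± SD of three independent experiments.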

K562 [2] = test: Induction of fetal heamoglobin level in human K562 cells assessed as increase in enhanced GFP expression under the control of gamma-globin promoter at 5 uM after 5 days by flow cytometry; assay type: functional; method in brief: as §1
K562 [3] = test: Induction of fetal heamoglobin level in human K562 cells assessed as increase in enhanced-GFP expression under the control of gamma-globin promoter at 5 to 100 uM after 5 days by flow cytometry; assay type: functional, cell-based; method in brief: as §1
K562 [4] = test: Induction of fetal heamoglobin level in human K562 cells assessed as increase in enhanced-GFP expression under the control of gamma-globin promoter at 30 uM after 5 days by flow cytometry; assay type: functional; method in brief: as §1
[5] = Cytotoxicity against human K562 cells assessed as cell viability at 30 uM; assay type: cell-based; conditions: read-out: Activity; method in brief: as §1
K562 [6] = test: Induction of fetal heamoglobin level in human K562 cells assessed as increase in enhanced GFP expression under the control of gamma-globin promoter after 5 days by flow cytometry; assay type: functional, cell-based; method in brief: as §1
[7] = Cytotoxicity against human K562 cells assessed as cell viability at 20 uM; assay type: cell-based; conditions: read-out: Activity; method in brief: as §1
K562 [8] = test: Induction of fetal heamoglobin level in human K562 cells assessed as increase in enhanced-GFP expression under the control of gamma-globin promoter at 20 uM after 5 days by flow cytometry; assay type: functional; method in brief: as §1

Structure (SMILES) | viability at 5 µM [1] [%] | fold change (FC) (K562 [2]) | Activity (K562 [3]) | fold change (FC) (K562 [4]) | viability at 30 µM [5] [%] | Activity (K562 [6]) | viability at 20 µM [7] [%] | fold change (FC) (K562 [8])
C=C1CC[C@H]2C(C)(C)CCC[C@]2(C)[C@H]1/C=C/c1ccoc1 [CORONARIN E] | 87.2 | 0.7 | inactive |  |  |  |  | 
C=C1CC[C@H]2C(C)(C)C(=O)CC[C@]2(C)[C@H]1/C=C/C1=CCOC1=O [CURCUCOMOSIN A] | 85.8 | 1 | inactive |  |  |  |  | 
C=C1CC[C@H]2C(C)(C)[C@@H](O)CC[C@]2(C)[C@H]1/C=C/C1=CCOC1=O [CURCUCOMOSIN B] | 87.7 | 1 | inactive |  |  |  |  | 
C=C1CC[C@H]2C(C)(C)CCC[C@]2(C)[C@H]1C[C@@H](O)C1=CCOC1=O [CURCUCOMOSIN C] |  |  |  | 1.2 | 75.8 |  |  | 
C=C1CC[C@H]2C(C)(C)CCC[C@]2(C)[C@H]1C/C=C1/C(=O)OC[C@@H]1O [ISOCORONARIN D] |  |  |  |  |  | Dose-dependent effect | 80.7 | 1.6
C=C1CC[C@H]2C(C)(C)CCC[C@]2(C)[C@H]1/C=C/C1=CCOC1=O [VILLOSIN] | 88.9 | 1 | inactive |  |  |  |  | 
C=C1CC[C@H]2C(C)(C)CCC[C@]2(C)[C@H]1/C=C/C1=C(O)COC1=O [ZERUMIN] | 87.5 | 1 | inactive |  |  |  |  | 
